KCNK9 block – blocks the human KCNK9 two-pore domain potassium channel; Q9NPC2; HEK293 KCNK9, FluxOR thallium flux fluorescence; active compounds read low; B-score at 10 µM; actives 1.2% (n = 310,000); AID 488922;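 active = ratio B-score over 3 SD below the library mean, with starting fluorescence within 5 SD of its mean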;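 note: negative B-score means less thallium flux so channel inhibition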
KCNQ1 block – blocks the human KCNQ1 potassium channel; P51787; CHO-K1 KCNQ1, FluxOR thallium flux fluorescence; active compounds read high; B-score at 10 µM; actives 1.3% (n = 310,000); AID 2642;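 active = compounds whose thallium flux B-score, printed positive for inhibition, exceeds three library SD while starting fluorescence stays within three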;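 note: channel opened by potassium depolarization with thallium stimulus after 20 min compound exposure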
Target sequence (P51787 whole entry, looked up): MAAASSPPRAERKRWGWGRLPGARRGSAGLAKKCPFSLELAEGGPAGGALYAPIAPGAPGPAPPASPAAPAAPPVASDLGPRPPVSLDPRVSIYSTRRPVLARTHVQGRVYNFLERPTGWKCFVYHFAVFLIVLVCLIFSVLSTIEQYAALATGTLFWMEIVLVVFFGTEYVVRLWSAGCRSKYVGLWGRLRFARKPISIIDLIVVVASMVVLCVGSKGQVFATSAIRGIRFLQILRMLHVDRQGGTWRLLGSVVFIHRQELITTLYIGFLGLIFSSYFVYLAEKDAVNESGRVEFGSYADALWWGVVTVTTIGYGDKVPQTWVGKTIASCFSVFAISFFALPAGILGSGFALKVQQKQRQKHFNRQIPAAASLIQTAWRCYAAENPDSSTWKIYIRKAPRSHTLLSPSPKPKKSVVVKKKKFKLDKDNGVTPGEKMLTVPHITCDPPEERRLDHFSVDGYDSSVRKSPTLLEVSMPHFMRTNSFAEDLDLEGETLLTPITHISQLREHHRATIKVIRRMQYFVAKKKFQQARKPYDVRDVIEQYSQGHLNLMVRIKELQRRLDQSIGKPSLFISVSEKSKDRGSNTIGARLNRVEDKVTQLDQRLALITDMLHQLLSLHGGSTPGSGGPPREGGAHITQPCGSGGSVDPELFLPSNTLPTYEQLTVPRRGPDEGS
KCNK3 block – human KCNK3 channel inhibition, primary screen; CHO-KCNK3 thallium flux, FluxOR fluorescence; active compounds read low; actives 0.84% (n = 340,000); AID 602410; B-score at 10 µM; O14649;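 active = B-score under library mean minus 4 SD, starting fluorescence ratio at most library mean plus 5 SD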;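 note: more negative B-score means stronger inhibition of thallium flux through KCNK3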
KCNQ1 act – human KCNQ1 channel potentiation or activation. P51787. B-score at 10 µM. AID 2648. actives 0.35% (n = 310,000). CHO-K1 KCNQ1, thallium flux FluxOR fluorescence; active compounds read high;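 active = fluorescence ratio B-score, a plate-corrected score, at least three library SD, with initial intensity B-score within 5 SD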
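Material: CHO-K1 cells stably expressing KCNQ1. Medium: assay buffer for compound exposure, DMSO matched across wells. Reagent: K+/Tl+ depolarizing stimulus. Compound dosing: single-concentration screen. Times: 37 °C overnight plating, 90-min dark dye load, 20-min compound pretreatment. Technique: FluxOR Tl+ flux fluorescence.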
Kir21 inh – Kir2.1 (mouse) channel inhibition. P35561. HEK293-Kir2.1, FluxOR thallium flux fluorescence; active compounds read low. B-score at 10 µM. actives 0.85% (n = 310,000). AID 1672;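 active = fluorescence ratio B-score at or below minus 3 SD of library scores, with starting-brightness B-score within 2 SD, cut at about -4.2 in these data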;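 note: channel flux triggered by added potassium and thallium sulfate stimulus; B-score of peak minus minimum fluorescence over baseline after thallium stimulus; more negative B-score means stronger Kir2.1 block with less thallium influx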
hERG rescue – shields human hERG channel from block by proarrhythmic agents. Q12809. actives 0.51% (n = 310,000). CHO-hERG, FluxOR thallium flux, dofetilide IC70 present. activation (rescue from dofetilide block), less the hit threshold, % at 10 µM. AID 1511;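 active = activation above the mean of controls blocked by dofetilide plus 5 SD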;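 note: thallium influx through hERG after potassium depolarization seen as dye fluorescence rise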
KCNK9 inh conf – human KCNK9 inhibitor confirmation | actives 43% (n = 4,900) | shares compounds with KCNK9 block | HEK293 KCNK9 cells, FluxOR thallium flux fluorescence | inhibition, % at 10 µM;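 active = thallium signal inhibited by more than 5 SD of the compound-free buffer control wells, on both duplicate plates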
Kir2-1 spec – tests whether KCNK9 modulators also affect mouse Kir2.1. shares compounds with KCNK9 block. Kir2.1 cells, FluxOR thallium flux fluorescence. inhibition, % at 10 µM. actives 4% (n = 4,900). AID 492993;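 active = thallium signal drop more than 5 SD beyond the mean of the no-compound control wells, seen in both duplicate plates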;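 note: signal is fluorescence rise after thallium addition divided by baseline fluorescence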
HEK293 Tl ctr – second check of KCNK9 modulator effects in non-induced HEK293 cells. shares compounds with KCNK9 block. FluxOR thallium flux. inhibition, % at 10 µM. actives 40% (n = 4,900). AID 492997;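 active = thallium signal drop beyond 5 SD of the untreated control mean, on both duplicate plates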
Of the large screens only hits and unclear results are named; the others gave an inactive call (follow-up assays come after a bar, where shown). In the library only some 3.8% were active in any assay of this set; here they are far more common.

CCCCOc1ccc(C(=O)Oc2cccnc2)cc1	none
Cc1ccc(-c2cc(C(=O)Nc3cc(C)on3)c3ccccc3n2)cc1	none
O=C(NCc1ccccc1)C12CN(Cc3ccccc3)CC1C(c1cccc([N+](=O)[O-])c1)=NO2 (centres undefined)	none | KCNK9 inh conf inactive | Kir2-1 spec inactive | HEK293 Tl ctr inactive
CCC(=O)N(CCC1(c2ccccc2OC)CCOC(C(C)C)C1)Cc1ccco1 (centres undefined)	KCNK9 block -14 | KCNK9 inh conf 47% | Kir2-1 spec inactive | HEK293 Tl ctr 46%
C[C@H](CO)N1C[C@H](C)[C@@H](CN(C)S(=O)(=O)c2ccccc2)Oc2ccc(NC(=O)CCN3CCOCC3)cc2C1=O	none (no result: KCNK9 block, KCNQ1 block, KCNQ1 act, Kir21 inh, hERG rescue)
COc1cccc(Nc2nc(N)nc(-c3oc4ccccc4c3C)n2)c1	KCNK9 block -10 | KCNK9 inh conf 38% | Kir2-1 spec inactive | HEK293 Tl ctr inactive
COC(=O)C(C)Oc1cc(OC(C)C(=O)OC)c2c(C)c(Cl)c(=O)oc2c1 (centres undefined)	none | KCNK9 inh conf inactive | Kir2-1 spec inactive | HEK293 Tl ctr inactive
CN(C(=O)c1cc(COc2ccc(F)cc2Cl)on1)C1CCCc2ccccc21 (centres undefined)	none | KCNK9 inh conf inactive | Kir2-1 spec inactive | HEK293 Tl ctr 24.0%
O=C(NCc1ccccc1)c1onc(CSc2ccc(F)cc2)c1C(=O)NCc1ccccc1	none | KCNK9 inh conf inactive | Kir2-1 spec inactive | HEK293 Tl ctr inactive
COc1ccc(C(=O)Nc2ccccc2N2CCCC2)cc1	none
COC(=O)/C=C/c1ccccc1S(=O)(=O)N(Cc1ccccc1)Cc1ccco1	KCNK9 block -8.5 | KCNK9 inh conf 30% | Kir2-1 spec inactive | HEK293 Tl ctr 38%
Cc1cc(C(=O)Cn2nc(C(=O)O)c3ccccc3c2=O)c(C)n1-c1cccc(C(F)(F)F)c1	none | KCNK9 inh conf inactive | Kir2-1 spec inactive | HEK293 Tl ctr inactive
Cc1cccc(OCC(=O)N(Cc2ccco2)C2CCS(=O)(=O)C2)c1C (centres undefined)	none
Cc1cccnc1Nc1nc(-c2ccccc2)cs1	none | KCNK9 inh conf inactive | Kir2-1 spec inactive | HEK293 Tl ctr 26%
COc1ccc(OCc2cccc(C(=O)Nc3ccc(CN4CCCCC4)cc3)c2)cc1	none
CSc1nc(C(=O)N2CCc3c([nH]c4ccccc34)C2c2ccccn2)cs1 (centres undefined)	KCNK9 block -9.7 | KCNK9 inh conf 49% | Kir2-1 spec inactive | HEK293 Tl ctr 29%
COc1cccc(OC)c1OCCCN1CCC(Cc2ccccc2)CC1	none | KCNK9 inh conf inactive | Kir2-1 spec inactive | HEK293 Tl ctr inactive
COc1ccc(C(=O)OC(C(=O)c2ccc(C)cc2)c2ccccc2)cc1 (centres undefined)	KCNK9 block -15 | KCNK9 inh conf 65% | Kir2-1 spec inactive | HEK293 Tl ctr 32%
Cc1ccc2nc(-c3ccccc3)c(CN3CCN(c4ccccc4F)CC3)n2c1	none | KCNK9 inh conf inactive | Kir2-1 spec inactive | HEK293 Tl ctr inactive
O=C(c1ccco1)N1CCN(CCOCCOc2cccc3ccccc23)CC1	none
CSc1nnc(C)c(/C=C/Nc2ccc(F)cc2)n1	none
Cc1ccc(/C=N/n2cnc3sc(C)c(C)c3c2=O)o1	none | KCNK9 inh conf inactive | Kir2-1 spec inactive | HEK293 Tl ctr inactive
CCCCOc1ccc(C(=O)N2CCNC(=O)C2)cc1	none
Oc1ccccc1N1CCN(c2nc(-c3cccs3)nc3ccccc23)CC1	KCNK9 block -13 | KCNK9 inh conf 40% | Kir2-1 spec inactive | HEK293 Tl ctr 28%
Fc1ccc(-c2n[nH]c(=S)c3ccccc23)cc1	none
COc1cc(Cl)ccc1OCc1cc(C(=O)NCC(C)c2ccccc2)no1 (centres undefined)	none | KCNK9 inh conf inactive | Kir2-1 spec inactive | HEK293 Tl ctr inactive
COc1ccc(S(=O)(=O)Nc2c(C)nc3nc(C)[nH]n3c2=O)cc1	none | KCNK9 inh conf inactive | Kir2-1 spec inactive | HEK293 Tl ctr inactive
Cc1cc(C(C)(C)C)cc(C)c1Cn1c2[n+](c3ccc(C(F)(F)F)cc31)CCCCC2	KCNK9 block -11, KCNQ1 block 6, Kir21 inh -7.2 | KCNK9 inh conf 71% | Kir2-1 spec inactive | HEK293 Tl ctr inactive
S=c1[nH]nc(Cc2ccccc2)n1-c1cccc2ccccc12	none | KCNK9 inh conf inactive | Kir2-1 spec inactive | HEK293 Tl ctr inactive
CCCCC(c1nnnn1Cc1ccco1)N1CCN(c2nc3ccccc3s2)CC1 (centres undefined)	KCNK9 block -16 | KCNK9 inh conf 48% | Kir2-1 spec inactive | HEK293 Tl ctr 33%
O=C(CNC(c1ccccc1)c1ccccc1)Nc1cc([N+](=O)[O-])ccc1Cl	KCNK9 block -9.22 | KCNK9 inh conf 69.0% | Kir2-1 spec inactive | HEK293 Tl ctr 41.0%
CCOc1ccc(CNC(=O)c2ccccc2NC(=O)C2=CSCCO2)cc1	none
COCCn1c(SCC(=O)NCc2ccc3c(c2)OCO3)nc2ccccc2c1=O	none
O=C(COc1ccccc1[N+](=O)[O-])Nc1ccccc1N1CCCC1	none
CC(C)n1ncc2c(C(=O)NCCOc3ccccc3F)cc(C3CC3)nc21	none (no result: KCNK9 block, KCNQ1 block, KCNQ1 act, Kir21 inh, hERG rescue)
CCN(CC)S(=O)(=O)c1ccc(N2CCOCC2)c(NC(=O)C23CC4CC(CC(Cl)(C4)C2)C3)c1	none | KCNK9 inh conf inactive | Kir2-1 spec inactive | HEK293 Tl ctr inactive
COc1cc(/C=C/C(=O)c2ccc(NS(=O)(=O)c3ccc(C)cc3)cc2)ccc1OC(F)F	none | KCNK9 inh conf inactive | Kir2-1 spec inactive | HEK293 Tl ctr inactive
CCCCc1ccc(NC(=O)CSc2nc(=O)n(CCCN3CCOCC3)c3c2CCC3)cc1	none
COc1cc(C(=O)OCC(=O)N2CCC(Cc3ccccc3)CC2)cc(OC)c1OC	none | KCNK9 inh conf inactive | Kir2-1 spec inactive | HEK293 Tl ctr inactive
Cc1ccc(CSc2nnc(-c3ccc4c(c3)OCO4)o2)cc1	none
CCN(Cc1ccncc1)C(=O)c1ccccc1NS(=O)(=O)c1ccc(Br)cc1	none
CCC(C)(C)n1nnnc1C(c1ccc(O)c(OC)c1)N1CCN(c2nc3ccccc3s2)CC1 (centres undefined)	KCNK9 block -15 | KCNK9 inh conf 46% | Kir2-1 spec inactive | HEK293 Tl ctr 28%
c1ccc(C[n+]2c(-c3ccccc3)csc2Nc2ccccc2)cc1	KCNK9 block -8.7 | KCNK9 inh conf 35% | Kir2-1 spec inactive | HEK293 Tl ctr 32%
O=C(NNC(=O)C1CCCCC1)c1ccncc1	none
Clc1ccc(CO/N=C/c2c(-c3ccccc3)nc3n2CCS3)c(Cl)c1	KCNK9 block -9.7 | KCNK9 inh conf inactive | Kir2-1 spec inactive | HEK293 Tl ctr 28%
Cc1nn2c(NCc3ccccn3)cc(C(C)(C)C)nc2c1-c1ccccc1	none | KCNK9 inh conf inactive | Kir2-1 spec inactive | HEK293 Tl ctr inactive
COc1ccc(-c2noc(COc3ccc(C)c(C)c3)n2)cc1OC	none | KCNK9 inh conf inactive | Kir2-1 spec inactive | HEK293 Tl ctr inactive
O=C(NCCCc1ccccc1)c1cc(COc2ccc(F)cc2Cl)on1	KCNQ1 block 6 | KCNK9 inh conf inactive | Kir2-1 spec inactive | HEK293 Tl ctr inactive

Bioassay records from PubChem.
